According to ChEMBL document CHEMBL4842367, “Strategies toward Discovery of Potent and Orally Bioavailable Proteolysis Targeting Chimera Degraders of Androgen Receptor for the Treatment of Prostate Cancer” (J Med Chem, 2021):
Active and inactive are the calls of the source. The rule behind the calls is not given here.

Columns and labels:
[1] = Tmax in ICR mouse at 5 mg/kg, po measured up to 24 hrs by LC-MS/MS analysis; assay type: ADME, organism-based; conditions: in vivo
Outline: (§1)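 Male ICR mice, single oral gavage (3 or 5 mg/kg) in 5% DMSO/10% solutol/85% saline, three mice per group. Separate IV tail-vein bolus group (1 or 2 mg/kg) in the same vehicle. Blood sampled at 0.083–24 h, one sample per mouse, plasma diluted threefold and analysed by LC–MS/MS; noncompartmental parameters.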

[2] = target: Protein cereblon/Androgen receptor (Homo sapiens, UniProt P10275+Q96SW2); experiment: Protac activity at CRBN/AR in human VCaP cells assessed as induction of AR degradation measured after 24 hrs by western blot analysis
Chain of Protein cereblon/Androgen receptor (P10275 whole entry): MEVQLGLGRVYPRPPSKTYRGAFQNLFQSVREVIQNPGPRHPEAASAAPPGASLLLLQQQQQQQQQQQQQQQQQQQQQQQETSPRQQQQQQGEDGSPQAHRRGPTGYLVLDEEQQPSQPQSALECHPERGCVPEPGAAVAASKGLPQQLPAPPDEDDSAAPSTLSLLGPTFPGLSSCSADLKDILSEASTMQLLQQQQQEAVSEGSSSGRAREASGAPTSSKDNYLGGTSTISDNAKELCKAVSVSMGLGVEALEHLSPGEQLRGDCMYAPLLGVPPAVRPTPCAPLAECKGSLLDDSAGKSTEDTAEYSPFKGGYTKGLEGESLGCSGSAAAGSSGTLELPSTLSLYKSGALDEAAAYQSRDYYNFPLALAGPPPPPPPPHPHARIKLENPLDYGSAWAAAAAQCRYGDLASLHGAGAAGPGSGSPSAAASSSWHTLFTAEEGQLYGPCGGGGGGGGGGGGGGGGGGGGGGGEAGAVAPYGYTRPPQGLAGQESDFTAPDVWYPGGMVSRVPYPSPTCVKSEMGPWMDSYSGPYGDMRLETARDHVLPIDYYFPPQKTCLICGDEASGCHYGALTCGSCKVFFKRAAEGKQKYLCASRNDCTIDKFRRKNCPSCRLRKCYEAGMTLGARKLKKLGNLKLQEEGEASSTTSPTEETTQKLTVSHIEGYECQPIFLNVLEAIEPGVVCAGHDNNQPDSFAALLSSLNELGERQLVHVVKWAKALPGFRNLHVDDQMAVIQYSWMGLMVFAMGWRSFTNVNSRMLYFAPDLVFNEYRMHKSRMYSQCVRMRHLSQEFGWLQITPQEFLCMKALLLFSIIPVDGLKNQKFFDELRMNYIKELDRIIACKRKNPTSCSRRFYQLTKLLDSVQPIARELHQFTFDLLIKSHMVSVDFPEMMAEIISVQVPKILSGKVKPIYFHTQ
Chain of Protein cereblon/Androgen receptor (Q96SW2 whole entry): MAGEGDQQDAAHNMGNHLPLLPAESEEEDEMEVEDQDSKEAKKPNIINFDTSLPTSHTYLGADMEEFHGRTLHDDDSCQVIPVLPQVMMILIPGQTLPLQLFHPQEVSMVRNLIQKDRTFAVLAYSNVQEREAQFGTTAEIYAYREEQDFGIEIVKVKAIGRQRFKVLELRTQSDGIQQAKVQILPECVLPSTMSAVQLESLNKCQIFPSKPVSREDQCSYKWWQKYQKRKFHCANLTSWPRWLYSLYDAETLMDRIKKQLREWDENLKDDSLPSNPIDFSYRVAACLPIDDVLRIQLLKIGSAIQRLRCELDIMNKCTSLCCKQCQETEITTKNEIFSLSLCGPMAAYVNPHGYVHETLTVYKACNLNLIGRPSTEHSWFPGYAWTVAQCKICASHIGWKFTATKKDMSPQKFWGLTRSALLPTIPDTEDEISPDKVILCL

VCaP [3] = experiment: Growth inhibition of human VCaP cells assessed as cell viability measured after 4 days in presence of R1881 by WST-8 assay; assay type: functional, cell-based; conditions: 96 h
Outline: (§2)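 LNCaP and VCaP cells exposed to compounds for 4 days in charcoal-stripped medium containing 0.1 nM R1881; viability read by WST-8 assay.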

LNCaP [4] = experiment: Growth inhibition of human LNCaP cells assessed as cell viability measured after 4 days in presence of R1881 by WST-8 assay; assay type: functional, cell-based; conditions: 96 h; outline: as §2
VCaP [5] = experiment: Suppression of PSA gene expression in human VCaP cells assessed as mRNA level treated for 24 hrs by qRT-PCR analysis; assay type: functional, cell-based; conditions: dose 1-1000 nM
Outline: (§3)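 VCaP and LNCaP cells treated 24 h; PSA (KLK3) and TMPRSS2 mRNA quantified by TaqMan qRT-PCR, comparative CT method relative to GAPDH and then vehicle control.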

VCaP [6] = experiment: Suppression of TMPRSS2 gene expression in human VCaP cells assessed as mRNA level treated for 24 hrs by qRT-PCR analysis; assay type: functional, cell-based; conditions: dose 1-1000 nM; outline: as §3
LNCaP [7] = experiment: Suppression of PSA gene expression in human LNCaP cells assessed as mRNA level treated for 24 hrs by qRT-PCR analysis; assay type: functional, cell-based; conditions: dose 1-1000 nM; outline: as §3
LNCaP [8] = experiment: Suppression of TMPRSS2 gene expression in human LNCaP cells assessed as mRNA level treated for 24 hrs by qRT-PCR analysis; assay type: functional, cell-based; conditions: dose 1-1000 nM; outline: as §3
[9] = Oral bioavailability in ICR mouse at 5 mg/kg measured up to 24 hrs by LC-MS/MS analysis; assay type: ADME, organism-based; conditions: in vivo; outline: as §1
Mus musculus [10] = experiment: Reduction in AR protein level in tumor of human VCaP cells xenografted in SCID mouse at 20 mg/kg, po single dose measured after 24 hrs by Western blot analysis; assay type: functional, organism-based
Outline: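 SCID mice bearing VCaP xenografts given one oral dose of 20 mg/kg; tumors harvested at 6 and 24 h after dosing and AR protein measured by Western blot with GAPDH loading control.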

[11] = Plasma concentration in human VCaP cells xenografted in SCID mouse at 20 mg/kg, po single dose measured after 6 hrs by LC-MS/MS analysis; assay type: ADME, organism-based
Outline: (§4)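 Single oral gavage, 20 mg/kg in 100% PEG200, to male SCID mice bearing one VCaP tumor each (about 200 mm³). Plasma and tumor taken at 6 and 24 h, three mice per time point. Tumors frozen, ground in liquid nitrogen, homogenized in water/acetonitrile 4:1, precipitated with cold acetonitrile; analysis by positive-ion MRM LC–MS/MS.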

[12] = Plasma concentration in human VCaP cells xenografted in SCID mouse at 20 mg/kg, po single dose measured after 24 hrs by LC-MS/MS analysis; assay type: ADME, organism-based; outline: as §4
[13] = Drug uptake in human VCaP cells xenografted in SCID mouse tumor tissue at 20 mg/kg, po single dose measured after 6 hrs by LC-MS/MS analysis; assay type: ADME, organism-based, Neoplasm; conditions: in vivo; outline: as §4
[14] = Drug uptake in human VCaP cells xenografted in SCID mouse tumor tissue at 20 mg/kg, po single dose measured after 24 hrs by LC-MS/MS analysis; assay type: ADME, organism-based, Neoplasm; conditions: in vivo
Outline: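 Male CB17 SCID mice carried subcutaneous VCaP xenografts, implanted as 5 × 10⁶ cells in Matrigel, grown to about 200 mm³. Mice received a single oral gavage of 20 mg/kg in 100% PEG200. Tumors were collected at 6 and 24 h, three mice per time point, and frozen. They were homogenized in water/acetonitrile 4:1, protein-precipitated with cold acetonitrile, and assayed by LC-MS/MS (positive-ion MRM). Values are mean ± SD.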

Mus musculus [15] = experiment: Reduction in AR protein level in human VCaP cells xenografted in SCID mouse tumor tissue at 10 mg/kg, po for 3 days measured after 3 to 24 hrs of treatment by Western blot analysis; assay type: functional, organism-based; conditions: time 3.0 day
Outline: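 SCID mice with VCaP xenografts gavaged 10 mg/kg daily for 3 days; tumors collected at 3, 6 and 24 h after the last dose for Western blot of AR, GAPDH as loading control.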

[16] = Reduction in PSA gene expression in human VCaP cells xenografted in SCID mouse tumor tissue assessed as reduction in mRNA level at 10 mg/kg, po for 3 days measured after 3 hrs of treatment by […]; assay type: functional; conditions: 72 h, time 3 day
Outline: (§5)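 VCaP xenograft-bearing SCID mice dosed orally at 10 mg/kg daily for 3 days; tumors taken 3 h after the last dose. PSA, TMPRSS2 and FKBP5 mRNA measured by TaqMan qRT-PCR, comparative CT normalized to GAPDH and to vehicle control.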

[17] = Reduction in TMPRSS2 gene expression in human VCaP cells xenografted in SCID mouse tumor tissue assessed as reduction in mRNA level at 10 mg/kg, po for 3 days measured after 3 hrs of treatment by […]; assay type: functional; conditions: 72 h, time 3 day; outline: as §5
[18] = Reduction in FKBPS gene expression in human VCaP cells xenografted in SCID mouse tumor tissue assessed as reduction in mRNA level at 10 mg/kg, po for 3 days measured after 3 hrs of treatment by […]; assay type: functional; conditions: 72 h, time 3 day; outline: as §5
VCaP [19] = experiment: Antitumor activity against human VCaP cells xenografted in SCID mouse assessed as tumor growth inhibition at 40 mg/kg, po measured on day 21 relative to control; assay type: functional; conditions: 504 h, read-out: TGI
Outline: (§6)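 Male CB17 SCID mice implanted s.c. with 5 × 10⁶ VCaP cells in Matrigel; at average tumor volume 150 mm³, size-matched and randomized, seven per group. Oral gavage daily for 21 days in 100% PEG200. Tumors measured 2–3 times weekly, volume = length × width²/2; TGI (%) = (Vc − Vt)/(Vc − Vo) × 100 using group medians at start and end.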

VCaP [20] = experiment: Antitumor activity against human VCaP cells xenografted in SCID mouse assessed as tumor growth inhibition at 10 mg/kg, po measured on day 21 relative to control; assay type: functional; conditions: 504 h, read-out: TGI; outline: as §6
VCaP [21] = experiment: Antitumor activity against human VCaP cells xenografted in SCID mouse assessed as tumor growth inhibition at 20 mg/kg, po measured on day 21 relative to control; assay type: functional; conditions: 504 h, read-out: TGI; outline: as §6
[22] = Toxicity in SCID mouse xenografted with human VCaP cells assessed as weight loss at 40 mg/kg, po measured on day 21; assay type: organism-based; conditions: in vivo
Outline: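 Male CB17 SCID mice bearing s.c. VCaP xenografts, randomized at about 150 mm³ (seven per group), gavaged daily for 21 days in 100% PEG200; body weights recorded 2–3 times per week to follow maximum weight loss.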

SMILES: CC1(C)[C@H](NC(=O)c2ccc(N3CCN(CC4CCN(c5ccc6c(c5)C(=O)N(C5CCC(=O)NC5=O)C6=O)CC4)CC3)cc2)C(C)(C)[C@H]1Oc1ccc(C#N)c(Cl)c1 (some centres not stated)
- Tmax [1]: 4.7 h
- EC50 [2]: 0.3 nM
- IC50 (VCaP [3]): 4 nM
- IC50 (LNCaP [4]): 5 nM
- Activity (VCaP [5]): Dose-Dependent Effect
- Activity (VCaP [6]): Dose-Dependent Effect
- Activity (LNCaP [7]): Dose-Dependent Effect
- Activity (LNCaP [8]): Dose-Dependent Effect
- F [9]: 67%
- Activity (Mus musculus [10]): Active
- concentration at 6 h [11]: 1510 ng/mL
- concentration at 24 h [12]: 1660 ng/mL
- Drug uptake [13]: 635 ng/g
- Drug uptake [14]: 1510 ng/g
- Activity (Mus musculus [15]): Active
- inhibition in vivo at 10 mg/kg [16]: > 50%
- inhibition in vivo at 10 mg/kg [17]: > 50%
- inhibition in vivo at 10 mg/kg [18]: > 50%
- inhibition in vivo at 40 mg/kg (VCaP [19]): 63%
- inhibition in vivo at 10 mg/kg (VCaP [20]): 46%
- inhibition in vivo at 20 mg/kg (VCaP [21]): 69%
- Activity [22]: ≤ 5%
